Data published in ChEMBL document CHEMBL4513216, “Probing the Open Global Health Chemical Diversity Library for Multistage-Active Starting Points for Next-Generation Antimalarials” (ACS Infect Dis, 2020).

Experiment: Toxicity liver stage against HepG2, at 10uM
Format: cell-based
Parameters: test concentration 10 uM, cell line HepG2-A16-CD81EGFP
Conditions: human, HepG2-A16-CD81EGFP cells; read-out: INHIBITION
How it was run: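 Uninfected HepG2-A16-CD81EGFP cells, 3 × 10^3 per well, 1536-well, plated on prespotted compound at 10 μM final, parasite-free screening media added to match infected plates; puromycin 10 μM positive, DMSO 0.5% negative; run in parallel with 48 h PbLuc assay at 37 °C, 5% CO2; viability by CellTiter-Glo luminescence, normalized to controls.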

Row | Compound | cytotoxicity at 10 µM
1 | O=c1[nH]ncn1-c1cccc(C(F)(F)F)c1 | -2%
2 | O=C(NCN1CCc2ccccc2C1)c1cnccn1 | 20.2%
3 | O=C(NC[C@H]1OC[C@@H](NC2CCC2)[C@@H]1O)Nc1ccccc1 | -4.16%
4 | Cc1cccc(CNC[C@H]2COCc3nc4cccnc4n32)n1 | -1.79%
5 | COC(=O)c1cccc(C(=O)NCc2ccco2)n1 | 7.44%
6 | COc1ccc(S(=O)(=O)NCCCc2ccc(N(C)C)cc2)cc1Cl | -0.399%
7 | COc1ccc(F)cc1S(=O)(=O)NCCn1cnc(C)cc1=O | -6.49%
8 | COCC(=O)N1CCC2(CC1)CC(OC)c1ccc(F)cc12 (stereo not drawn) | -134%
9 | N#Cc1cccc(CN2C[C@@H](NC(=O)C3CC3)[C@H]3OCCC[C@H]32)c1 | 6.44%
10 | NC(=O)C1CCN(c2nc3nccc(-c4ccncc4)c3c(=O)[nH]2)CC1 | 6.09%
11 | CC(=O)N1N=C(c2ccccc2)OC1C(=O)NCCc1cccc(Cl)c1 (stereo not drawn) | 2.82%
12 | CCNC(=O)N1CCC2(C1)c1ccccc1S(=O)(=O)N2CCC(C)C (stereo not drawn) | -8.25%
13 | COc1cc(CNc2ccc(Cl)cc2)ccc1OCC(=O)O | 3.63%
14 | CCC(=O)N1CCN(c2ncnc3cc4c(cc23)OCCO4)CC1 | 10.2%
15 | CC(NC(=O)CN1CCN(Cc2ccc(Br)s2)CC1)c1ccccc1 (stereo not drawn) | 8.44%
16 | O=C(Nc1ccc(F)cc1-c1nc(C2CC2)no1)N1CC[C@@H](O)C1 | -1.54%
17 | N#Cc1ccc(F)c(CN2CCc3sccc3C2)c1 | -3.09%
18 | CCn1nc2c(cc1=O)CN(Cc1nc(-c3ccoc3)no1)CC2 | 4.9%
19 | COc1ccc(C)nc1NC(=O)Cc1c(C)nn(C)c1C | -0.302%
20 | Cc1cc(C(F)(F)F)c2c(=O)n(Cc3cc(C)on3)n(C)c2n1 | 1.46%
21 | CC(CC(=O)c1ccco1)NC(=O)c1ccccn1 (stereo not drawn) | -5.14%
22 | O=C(NCC1CC1)C1CCCN(c2cccc(C(F)(F)F)n2)C1 (stereo not drawn) | 8.21%

Row | Compound | cytotoxicity at 10 µM
23 | CCc1nc(C(=O)N(CC)CC(=O)N(C)C)nn1-c1ccccc1Cl | 5.25%
24 | CCSCCC(=O)Nc1ncn(Cc2ccccc2)n1 | 4.74%
25 | CC(C)N(CCSc1ncnc2[nH]ncc12)C(C)C | 0.25%
26 | CC(c1cccc(O)c1)N(C)S(N)(=O)=O (stereo not drawn) | -1.89%
27 | CC1CN(C2CCN(Cc3nccn3CC(F)(F)F)CC2)CCO1 (stereo not drawn) | -1.32%
28 | CCN1CCN(c2ccc(C(=O)NC(C)c3ccncc3)cc2)CC1 (stereo not drawn) | -16.6%
29 | Cn1c(=O)oc2ccc(Nc3ncc(C#N)cc3Cl)cc21 | -1.21%
30 | CC(C(=O)NCCc1cccs1)N1CCC(n2ccnc2)CC1 (stereo not drawn) | -16%
31 | Cc1cc(C)n(CC2CCCCN2C(=O)c2sccc2C#N)n1 (stereo not drawn) | -0.497%
32 | Cc1ccc(C(=O)O)cc1S(=O)(=O)N(C)c1cccc(C#N)c1 | 10.6%
33 | O=C1CC(N(C(=O)CCc2c[nH]c3ccccc23)C2CC2)C(=O)N1 (stereo not drawn) | 0.247%
34 | CC(C)C(c1cccnc1)N(C)C(=O)Cc1c(F)cccc1F (stereo not drawn) | -0.595%
35 | O=C(COCc1ccccc1Cl)Nc1ccnn1CC1CCOC1 (stereo not drawn) | -1.9%
36 | CCCNC(=O)CNc1cc(C(=O)N2CCSCC2)ccc1C | -5.91%
37 | O=C(CN1CCCCCCC1=O)NCc1ccccn1 | -15.3%
38 | CN(C)S(=O)(=O)N1CCC(Oc2ccc(C#N)cc2)CC1 | 3.96%
39 | O=C(c1ccc[nH]1)N1CCCn2c(CN3CCCCC3)nnc2C1 | -106%
40 | Cc1cccc(N2CC3(COCCN(c4ccncn4)C3)OCC2=O)c1 (stereo not drawn) | -105%
41 | O=C(c1ccc2[nH]ccc2c1)N1CCn2cc(CN3CCCC3)nc2C1 | -78.2%
42 | CC(=O)N1CCCC2(C1)CN(C(=O)Cc1ccccc1)CCO2 (stereo not drawn) | -83.9%
43 | Cc1occc1C(=O)N1CCC2(CC1)NC(=O)CC2c1cnn(C)c1 (stereo not drawn) | -4.99%
44 | OCc1ccc(CN(CCCn2ccnc2)Cc2ccncc2)o1 | -4.41%

Row | Compound | cytotoxicity at 10 µM
45 | Cc1ccc(C(=O)N2CCC3(CC2)CN(CCN(C)C)C(=O)O3)c(F)c1 | 7.46%
46 | COc1cc(OC)c(-c2nc3c([nH]2)c(C2CC2)nn3C)cc1OC | -5.02%
47 | CC(=O)N[C@@H]1CN(S(=O)(=O)Cc2ccccc2)C[C@H]1C(C)C | -5.61%
48 | CCc1nnc(CN(C)c2nccc(N3CCCC(O)C3)n2)o1 (stereo not drawn) | -4.68%
49 | CCOC(=O)CC1CCCCN1C(=O)c1cc(=O)[nH]c(=O)[nH]1 (stereo not drawn) | 5.76%
50 | CCC[C@H]1CN(Cc2ccc(N(C)C)nc2)C[C@@H]1NC(=O)CO | 9.23%
51 | CC[C@H](C)[C@@H](CO)NC(C)Cc1ccc(C)cc1 (stereo partly drawn) | -4.48%
52 | CC(C)[C@H]1COC(=O)N1CC(=O)N(C)CCCn1cccn1 | -157%
53 | CCn1cncc1C1CC(=O)Nc2c1c(C)nn2-c1ccc(C)cc1 (stereo not drawn) | -8.23%
54 | COCCN(C)C[C@@H]1CN(C(=O)c2ccc3c(c2)OCO3)C[C@@H]1CO | 8.47%
55 | CC(C)[C@@H]1CN(c2ncc(F)cn2)C[C@H]1NS(=O)(=O)N(C)C | 14%
56 | Cc1cc(C(=O)N2CC[C@@]3(O)CCN(S(C)(=O)=O)C[C@H]3C2)c(C)n1C | -8%
57 | CS(=O)(=O)N[C@H]1CN(C(=O)CCc2ccc(=O)[nH]n2)C[C@@H]1C1CC1 | 1.56%
58 | Cc1cc(N2CCC(c3ncc[nH]3)CC2)c2ccccc2n1 | -9.74%
59 | O=C(CCC1CCN(C2CCSCC2)CC1)NCC1CCCO1 (stereo not drawn) | 8.73%
60 | CC(CCc1ccc(O)cc1)NC1CCN(C(=O)C(C)C)CC1 (stereo not drawn) | -4.89%
61 | Cc1ccc(O)c(C(=O)N2CCC3(CCCNC3)C2)c1 (stereo not drawn) | -10.2%
62 | CC(C)c1nc(N2CCC(N3CCCCCC3)CC2)c2cnn(C)c2n1 | -135%
63 | Cc1nccn1CCN(C)C(=O)c1cn(CC2CCCCC2)nn1 | -1.84%
64 | c1cc(CN2CCC(n3cc(CN4CCCC4)nn3)CC2)cs1 | -6.26%
65 | C[C@@H]1CN(C(=O)C2(N3CCCCC3)Cc3ccccc3C2)C[C@H](C)O1 | -0.238%
66 | Cc1ccc(C(=O)NCCC2CCN(C)CC2)cc1N(C)S(C)(=O)=O | -15.1%

Row | Compound | cytotoxicity at 10 µM
67 | Cc1nn2c(N3CCC(O)CC3)cc(-c3ccccc3)nc2c1C | -6.54%
68 | CCc1nc(C2CCCN2Cc2nnc(C3CCC3)o2)no1 (stereo not drawn) | 1.48%
69 | Cc1ccccc1CC(=O)N1CCOCC1c1c(C)n[nH]c1C (stereo not drawn) | -5.6%
70 | c1cnnc(N2CCCC2CNCc2nc(-c3ccoc3)no2)c1 (stereo not drawn) | -18.7%
71 | CCNc1cc2c(nn1)CCN(C(=O)c1ccc(C(N)=O)cc1)C2 | -15.6%
72 | Cc1cccc(OCC(O)CN2CCC(c3ccn[nH]3)CC2)c1 (stereo not drawn) | -3.6%
73 | Cn1cc(C2CCCN2Cc2cscn2)cn1 (stereo not drawn) | 4.24%
74 | CCCNC(=O)C1CCN(Cc2csc(C(C)C)n2)CC1 | -19.5%
75 | Cc1nc(C)n(CC2CCCCN2CCOc2ccc(C#N)cc2)n1 (stereo not drawn) | -6.79%
76 | Cc1nc(C)n(CC2CN(CCOc3ccc(C#N)cc3)CCO2)n1 (stereo not drawn) | -2.69%
77 | O=C(CCc1cc(F)ccc1F)NS(=O)(=O)c1ccc2c(c1)OCCO2 | -18.8%
78 | Cc1cn2nc(N3CCN(Cc4nc(C(C)C)no4)CC3)sc2n1 | -7.27%
79 | NC(=O)COc1cccc(C(=O)N2CCCC(n3ccnc3)C2)c1 (stereo not drawn) | -9.63%
80 | O=C(CN1CCN(C(=O)Cc2ccc3c(c2)OCCO3)CC1)NC1CC1 | -2.35%
81 | CC(CCc1ccccc1)NC(=O)Nc1cnn(CC(N)=O)c1 (stereo not drawn) | 1.64%
82 | NC(=O)C1CCC(NC(=O)COc2ccc(Cl)c(Cl)c2)CC1 (stereo not drawn) | -12.5%
83 | CC(C)COC(C)C(=O)NCc1ccc(N(C)C)cc1 (stereo not drawn) | 2.53%
84 | O=C(NCCS(=O)(=O)N1CCc2ccccc21)c1c(O)cc(F)cc1F | 0.217%
85 | Cc1ccc(CN(Cc2cccnc2)C2CC(C)(C)NC(C)(C)C2)s1 | 4.94%
86 | CCN1CCOCC12CCN(C(=O)c1ccsc1)CC2 | -146%
87 | Cc1ncnc2c1CCN(Cc1ccc3c(c1)OCO3)CC2 | -9.23%
88 | O=C(c1cnccn1)N1C[C@@H]2CCN(c3cccnc3)C[C@@H]2C1 | -65.8%

Row | Compound | cytotoxicity at 10 µM
89 | Cc1ncsc1CN1C[C@@H]2COC[C@]2(C(=O)NCc2cccnc2)C1 | -106%
90 | O=C(N1CCCC1)N1CCC2(CC1)COCCN(Cc1cccnc1)C2 | -77.3%
91 | c1coc(CN2C[C@@H]3OCCN(CC4CCCO4)[C@@H]3C2)c1 (stereo partly drawn) | -83.1%
92 | O=C(c1ccsc1)N1CCO[C@@H]2CN(Cc3nccs3)C[C@@H]2C1 | -108%
93 | Cc1ccc(CN2CCn3c(C(=O)N(C)C)cnc3C2)cc1 | -68.9%
94 | COc1ccc(C[C@H]2CN(C(=O)CN(C)C)CC[C@H]2OC)cc1 | 3.96%
95 | COCCN1CCOCC12CCN(c1cnccn1)CC2 | -102%
96 | Cc1noc(C)c1CN1CCC2(CC1)C(c1ccccc1)CC(=O)N2C (stereo not drawn) | -105%
97 | c1ccc(CN2CCC3(CC2)CCN(c2ccccn2)C3)nc1 | -128%
98 | O=C(C1CC(F)(F)C1)N1C[C@@H]2CN(Cc3ccsc3)CCO[C@@H]2C1 | -93.5%
99 | Cc1cccc(CN2CC[C@@H]3[C@@H]2CCN3C(=O)Cc2cccs2)n1 | -114%
100 | O=C(c1cccnc1)N1CCc2ncnc(N3CCOCC3)c2CC1 | -79.3%
101 | COc1ncccc1CN1CCC2(CC1)CN(c1ccccn1)CCO2 | -6.6%
102 | c1cn2c(n1)CN(CC1CC1)CC(CN1CCOCC1)C2 (stereo not drawn) | 1.49%
103 | COc1ccc2c(ccn2CCCN)c1 | -3.91%
104 | Cc1ccoc1C(=O)N1C[C@H]2CCC[C@@]2(COCc2ccncc2)C1 | 9.56%
105 | Cc1ccc(NC(=O)Nc2c(O)c3ccccc3oc2=O)cc1 | 3.21%
106 | Cc1cnc(C(=O)N2C[C@@H]3CC[C@H]2CN(Cc2cscn2)C3)[nH]1 | 4.16%
107 | O=c1c2c[nH]c(N3CCCC3)nc-2cn1C1CCS(=O)(=O)C1 (stereo not drawn) | 1.09%
108 | Cc1cnc(C(=O)N2C[C@@H]3CC[C@H]2CN(S(=O)(=O)N(C)C)C3)cn1 | -6.77%
